Experiment [1] addresses calcineurin (CN) (UniProt Q08209). The experiment can be described thus: Calcineurin-AKAP79 competitive binding assay. To be noted: for Ki: read-out: estimated Ki, competition with fluorescent PVIVIT peptide for binding to CN, GST-AKAP79(333–348) fusion proteins (14mer), representative of three experiments. Also on record: species or system human.
Experiment [2] has as its system NFAT3 (NFATc4) nuclear translocation in hippocampal neurons. The experiment is described as follows: NFAT translocation assay after KCl depolarization. As to conditions: full-length AKAP79 expressed after AKAP150 RNAi; 3-min 90 mM KCl. In kind it is cell-based, rat.
Experiment [3] has as its target calcineurin (CN) (UniProt Q08209). In kind it is binding, human. To be noted: 36 °C. The method in brief:
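ATTO 425-labeled AKAP79(333–408) donor (100 nM) was complexed with tetramethylrhodamine-labeled CN acceptor. The preformed complex was mixed in a stopped-flow instrument with 100 µM (final) unlabeled PVIVIT to block rebinding, at room temperature or 36 °C. Dissociation was followed as the fall in FRET signal, fitted as a single exponential; half-time was taken from the rate (n = 4).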

Another experiment concerns the target CN. As to conditions: cited from earlier work; for Kd: read-out: Kd for CN, natural recognition sites.
In experiment [4] the test system is CN-YFP / AKAP79-YFP mobility in rat hippocampal neuron dendritic spines. The experiment can be described thus: FRAP microscopy in single dendritic spines. In kind it is cell-based. To be noted: wildtype AKAP79-YFP in dendritic spines, single exponential fit.

Sequence of calcineurin (CN) (Q08209 1-381): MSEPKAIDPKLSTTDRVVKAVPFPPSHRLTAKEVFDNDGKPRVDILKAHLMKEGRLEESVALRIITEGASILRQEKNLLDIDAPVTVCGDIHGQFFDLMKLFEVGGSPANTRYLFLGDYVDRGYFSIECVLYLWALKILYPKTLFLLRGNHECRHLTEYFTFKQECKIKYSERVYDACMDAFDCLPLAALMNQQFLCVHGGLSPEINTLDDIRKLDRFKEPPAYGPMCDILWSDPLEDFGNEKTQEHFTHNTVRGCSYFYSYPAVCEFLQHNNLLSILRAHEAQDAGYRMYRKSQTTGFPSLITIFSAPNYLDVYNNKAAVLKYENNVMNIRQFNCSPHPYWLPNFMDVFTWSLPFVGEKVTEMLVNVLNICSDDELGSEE
Sequence of calcineurin (CN) (P63098 16-170 partner): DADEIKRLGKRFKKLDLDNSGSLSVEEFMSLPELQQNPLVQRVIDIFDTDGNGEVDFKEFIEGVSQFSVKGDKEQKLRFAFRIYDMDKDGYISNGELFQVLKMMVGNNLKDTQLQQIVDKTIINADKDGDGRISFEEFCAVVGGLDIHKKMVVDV

One may read the Ki as the equilibrium dissociation constant of an inhibitor or competing ligand from its target. In the case of AIAIIIT, the Ki on calcineurin (CN) [1] was 3.7 µM.

Turning to PAAIIIT, the Ki at calcineurin (CN) [1] is 47 µM.

For PIAIIIA, the “rescue of NFAT nuclear translocation” value in experiment [2] is recorded as “somewhat less efficiently”.

As for PPAIIIA, in experiment [2], the “rescue of NFAT nuclear translocation” value is on record as “as efficiently as wildtype AKAP79”.

Consider PPAIIIT, for which, on calcineurin (CN) [3] (corresponding to mean dissociation rate), the half-time of dissociation is ~ 163 ms. Further, the mean dissociation rate at calcineurin (CN) [3] (preformed complex mixed with excess unlabelled PVIVIT, mean of n = 4) stood at 4.24 s⁻¹. In addition, in experiment [2], the “rescue of NFAT nuclear translocation” value is given as “completely unable to rescue signaling”. Moreover, the “fold stronger binding to CN than wildtype AKAP79” value on calcineurin (CN) [1] (GST fusion proteins displacing labeled PVIVIT) is reported as ~ 4 fold.

The term Kd denotes the equilibrium constant for the complex coming apart. Take PQIIIS: the Kd on CN was 5 µM.

For PRIEIA, the “shift in Kd caused by PRIEIT>PRIEIA substitution in NFAT1” value with CN was 10 fold.

As to PRIEIT, the Kd on CN was ~25 µM.

For the substance PSIQIT, the Kd on CN was ~25 µM.

As for PSIRIT, on CN, the Kd was ~25 µM.

With PVIAVN, the Kd on CN is 250 µM.

For “wildtype AKAP79: full-length RNAi-resistant human AKAP79 (YFP- or CFP-tagged) expressed in rat hippocampal neurons”, in experiment [2], the “rescue of NFAT nuclear translocation” value is recorded as “rescued NFAT nuclear translocation”. The “mobile fraction of AKAP79-YFP (maximal percent recovery)” value in experiment [4] is listed as 61.8 ± 0.6%.

Source of the values: publication PMC3294036 (Nature structural & molecular biology, 2012).
